Reference: ChEMBL document CHEMBL4251576, “Synthesis and biological evaluation of curcumin inspired imidazo[1,2-a]pyridine analogues as tubulin polymerization inhibitors” (Eur J Med Chem, 2018)
Counter-ions that a name gives are not always drawn.

Tests used:
HeLa = test: Cytotoxicity against human HeLa cells assessed as inhibition of cell viability after 48 hrs by MTT assay; type: functional, cell-based
Summary of the method: (§1)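 Cells were seeded at 2.5‒5 x 10^3 per well in DMEM or RPMI with 10% FBS and grown 24 h at 37 °C under CO2. Compounds diluted in medium were added alongside vehicle control for 48 h. MTT (0.5 mg/mL) was added for 4 h, formazan dissolved in DMSO and absorbance read at 570 nm. IC50 is the concentration giving 50% loss of viability; mean ± SD of three experiments, each in triplicate.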

HGC-27 = test: Cytotoxicity against human HGC27 cells assessed as inhibition of cell viability after 48 hrs by MTT assay; type: functional, cell-based; settings: HGC-27, 48 h; summary of the method: as §1
NCI-H460 [1] = test: Cytotoxicity against human NCI-H460 cells assessed as inhibition of cell viability after 48 hrs by MTT assay; type: functional, cell-based; settings: NCI-H460, 48 h; summary of the method: as §1
DU-145 [2] = test: Cytotoxicity against human DU145 cells assessed as inhibition of cell viability after 48 hrs by MTT assay; type: functional, cell-based; settings: DU-145, 48 h; summary of the method: as §1
PC-3 [3] = test: Cytotoxicity against human PC3 cells assessed as inhibition of cell viability after 48 hrs by MTT assay; type: functional, cell-based; settings: PC-3, 48 h; summary of the method: as §1
4T1 = test: Cytotoxicity against mouse 4T1 cells assessed as inhibition of cell viability after 48 hrs by MTT assay; type: functional, cell-based; settings: 4T1, 48 h; summary of the method: as §1
NCI-H460 [4] = test: Potency index, ratio of curcumin IC50 to test compound IC50 for human NCI-H460 cells; type: functional
DU-145 [5] = test: Potency index, ratio of curcumin IC50 to test compound IC50 for human DU145 cells; type: functional
PC-3 [6] = test: Potency index, ratio of curcumin IC50 to test compound IC50 for human PC3 cells; type: functional

Row | Compound | IC50 (HeLa) [µM] | IC50 (HGC-27) [µM] | IC50 (NCI-H460 [1]) [µM] | IC50 (DU-145 [2]) [µM] | IC50 (PC-3 [3]) [µM] | IC50 (4T1) [µM] | Ratio IC50 (NCI-H460 [4]) | Ratio IC50 (DU-145 [5]) | Ratio IC50 (PC-3 [6])
1 | COc1cccc(-c2c(/C=C/C(=O)/C=C/c3ccc(OC)cc3OC)nc3ccccn23)c1 | > 10 | > 10 | > 10 | > 10 | > 10 | > 10 |  |  | 
2 | COc1ccc(/C=C/C(=O)/C=C/c2nc3ccccn3c2-c2ccc(F)c(F)c2)cc1OC | 5.58 | 3.38 | 3.01 | 4.87 | 5.43 | 3.45 | 5.7 | 6.8 | 3.4
3 | COc1ccc(/C=C/C(=O)/C=C/c2nc3ccccn3c2-c2ccc(F)c(F)c2)c(OC)c1 | 8.41 | 10.3 | 9.53 | 8.46 | 8.94 | 9.72 | 1.8 | 3.9 | 2.1
4 | COc1ccc(/C=C/C(=O)/C=C/c2nc3ccccn3c2-c2cccc(OC)c2)cc1 | > 10 | > 10 | > 10 | > 10 | > 10 | > 10 |  |  | 
5 | COc1cc(OC)c(OC)cc1/C=C/C(=O)/C=C/c1nc2ccccn2c1-c1ccccc1 | 1.67 | 5.38 | 2.84 | 3.71 | 2.75 | 1.68 | 6 | 8.9 | 6.8
6 | COc1ccc(/C=C/C(=O)/C=C/c2nc3ccccn3c2-c2ccccc2)c(OC)c1 | > 10 | > 10 | > 10 | > 10 | > 10 | > 10 |  |  | 
7 | COc1ccc(-c2c(/C=C/C(=O)/C=C/c3cc(OC)ccc3OC)nc3ccccn23)cc1 | > 10 | > 10 | > 10 | > 10 | > 10 | > 10 |  |  | 
8 | COc1cc(OC)c(/C=C/C(=O)/C=C/c2nc3ccccn3c2-c2ccccc2)c(OC)c1 | > 10 | > 10 | > 10 | > 10 | > 10 | > 10 |  |  | 
9 | COc1ccc(OC)c(/C=C/C(=O)/C=C/c2nc3ccccn3c2-c2ccc(F)c(F)c2)c1 | 4.93 | 6.35 | 3.11 | 4.19 | 2.84 | 3.27 | 5.5 | 7.9 | 6.6
10 | COc1ccc(-c2c(/C=C/C(=O)/C=C/c3cc(OC)c(OC)cc3OC)nc3ccccn23)cc1 | 9.41 | 8.77 | 5.52 | 5.63 | 7.24 | 4.69 | 3.1 | 5.9 | 2.6
11 | COc1ccc(-c2c(/C=C/C(=O)/C=C/c3ccc(OC)c(OC)c3)nc3ccccn23)cc1 | 6.66 | 7.84 | 4.28 | 4 | 3.64 | 5.61 | 4 | 8.3 | 5.1
12 | COc1ccc(-c2c(/C=C/C(=O)/C=C/c3ccc(OC)cc3OC)nc3ccccn23)cc1 | > 10 | > 10 | > 10 | > 10 | > 10 | > 10 |  |  | 
13 | COc1cc(/C=C/C(=O)CC(=O)/C=C/c2ccc(O)c(OC)c2)ccc1O [CURCUMIN] |  |  |  |  | 18.7 |  |  |  | 
14 | COc1ccc(/C=C/C(=O)/C=C/c2nc3ccccn3c2-c2ccc(F)c(F)c2)cc1 | > 10 | > 10 | > 10 | > 10 | > 10 | > 10 |  |  | 
15 | COc1ccc(/C=C/C(=O)/C=C/c2nc3ccccn3c2-c2ccccc2)cc1OC | > 10 | > 10 | > 10 | > 10 | > 10 | > 10 |  |  | 
16 | COc1cccc(-c2c(/C=C/C(=O)/C=C/c3ccc(OC)c(OC)c3)nc3ccccn23)c1 | > 10 | > 10 | > 10 | > 10 | > 10 | > 10 |  |  | 
17 | COc1cccc(-c2c(/C=C/C(=O)/C=C/c3cc(OC)ccc3OC)nc3ccccn23)c1 | > 10 | > 10 | > 10 | > 10 | > 10 | > 10 |  |  | 
18 | CC[C@]1(O)C[C@H]2CN(CCc3c([nH]c4ccccc34)[C@@](C(=O)OC)(c3cc4c(cc3OC)N(C=O)[C@H]3[C@@](O)(C(=O)OC)[C@H](OC(C)=O)[C@]5(CC)C=CCN6CC[C@]43[C@@H]65)C2)C1 [VINCRISTINE SULFATE] |  |  |  | 71.8 |  |  |  |  | 
19 | COc1ccc(/C=C/C(=O)/C=C/c2nc3ccccn3c2-c2ccc(OC)cc2)cc1 | > 10 | > 10 | > 10 | > 10 | > 10 | > 10 |  |  | 
20 | COc1ccc(/C=C/C(=O)/C=C/c2nc3ccccn3c2-c2ccccc2)cc1 | > 10 | > 10 | > 10 | > 10 | > 10 | > 10 |  |  | 
21 | COc1ccc(OC)c(/C=C/C(=O)/C=C/c2nc3ccccn3c2-c2ccccc2)c1 | 5.51 | 7.08 | 4.01 | 3.38 | 3.03 | 3.38 | 4.3 | 9.8 | 6.1
